Bioassay records as filed in PubChem.
Diaph inh CS: diaphorase inhibition or chemical oxidation counter-screen | diaphorase resazurin-to-resorufin fluorescence, NADH, 16 min; bacterial (C. kluyveri) enzyme, not human | inhibition, % at 20 µM | 190,000 tested, 0.69% active | AID 1217;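 active = primary screen inhibition at 20 µM above a set limit, cut at about 50% in these data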
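Assay system: diaphorase enzyme from Clostridium kluyveri; Input: enzyme working solution with 0.14 U/mL diaphorase; Timing: 16 min at room temperature; Technique: resorufin fluorescence, excitation 544 nm, emission 590 nm; Benchmarks: positive control minus NADH, DMSO neutral control.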
G6PDH CS: counter-screen for G6PDH assay hits: L. mesenteroides G6PDH inhibition | inhibition, % at 5 µM | AID 1020 | 200,000 tested, 0.12% active | Purified L. mesenteroides G6PDH, diaphorase/resazurin coupled fluorescence, 45 min; in the data active = inhibition above about 50%
HKDC1 inhibitor: blocks human hexokinase HKDC1 activity; Q2TB90; recombinant HKDC1, G6PDH/diaphorase resazurin coupled fluorescence; inhibition, % at 20 µM; 340,000 tested, 0.16% active; AID 493160;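 active = inhibition above about 35% when tested at 20 µM, limit read from the data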
Target sequence (Q2TB90 whole entry, looked up): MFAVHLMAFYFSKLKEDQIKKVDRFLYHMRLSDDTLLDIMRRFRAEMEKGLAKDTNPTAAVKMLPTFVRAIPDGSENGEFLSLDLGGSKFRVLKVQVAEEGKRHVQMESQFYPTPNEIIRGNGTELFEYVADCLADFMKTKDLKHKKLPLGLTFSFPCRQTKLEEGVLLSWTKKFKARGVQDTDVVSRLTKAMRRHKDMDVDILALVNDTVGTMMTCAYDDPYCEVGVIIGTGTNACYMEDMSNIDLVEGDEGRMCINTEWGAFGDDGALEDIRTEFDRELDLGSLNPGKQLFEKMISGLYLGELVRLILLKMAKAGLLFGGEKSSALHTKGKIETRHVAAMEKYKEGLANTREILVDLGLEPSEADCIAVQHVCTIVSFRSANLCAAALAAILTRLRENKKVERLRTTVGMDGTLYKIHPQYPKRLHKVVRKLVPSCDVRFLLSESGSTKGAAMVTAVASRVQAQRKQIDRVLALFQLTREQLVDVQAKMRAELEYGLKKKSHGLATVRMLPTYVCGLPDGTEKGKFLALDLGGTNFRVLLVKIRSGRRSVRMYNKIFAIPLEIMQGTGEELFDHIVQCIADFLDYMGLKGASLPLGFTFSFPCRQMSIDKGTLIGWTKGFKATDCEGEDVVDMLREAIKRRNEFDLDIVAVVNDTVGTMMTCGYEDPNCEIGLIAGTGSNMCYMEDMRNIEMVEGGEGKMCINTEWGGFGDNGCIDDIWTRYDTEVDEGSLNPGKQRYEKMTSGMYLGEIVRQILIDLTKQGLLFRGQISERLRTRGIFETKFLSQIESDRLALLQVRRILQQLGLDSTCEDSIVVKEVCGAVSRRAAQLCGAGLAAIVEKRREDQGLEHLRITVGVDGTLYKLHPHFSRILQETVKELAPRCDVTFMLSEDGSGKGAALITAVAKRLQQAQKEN
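Material – in-house recombinant HK5 (HKDC1) enzyme · Quantity – HKDC1 at 5 µg/mL · Buffer or medium – pH 8.0 Tris buffer with 10 mM MgCl2 · Reagent – glucose with 1 mM ATP · Dosing – single 20 µM dose · Times – reaction time 90 min, room temperature, protected from light · Technique – resorufin fluorescence at 613 nm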
Tb hexokinase: T. brucei hexokinase 1 inhibition; AID 1430; recombinant TbHK1, G6PDH-coupled NADH A340; inhibition, % at 10 µM; 220,000 tested, 0.11% active;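 active = inhibition of 50% or more in the single-dose primary screen; inactive = inhibition below 50%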
PfG6PD inh: PfG6PD (Plasmodium falciparum) enzyme inhibition | PfGluPho enzyme, NADPH resazurin-diaphorase fluorescence | inhibition, % at 20 µM | 350,000 tested, 0.78% active | AID 504690;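 active = inhibition reaching at least a set limit at 20 µM in the primary screen, cut at about 59% in these data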
Each line names hits and unclear results; the compound was inactive in the other large screens. Shown are actives, neighbours in structure and some others; about 1.2% of the full set was active somewhere.

CCOc1ccc2c(c1)/C(=N/N1C(=O)c3ccccc3C1=O)C(=O)N2	none
Cc1nc2ccccc2c(=O)n1/N=C/c1ccccc1O	none (no result: Diaph inh CS, G6PDH CS)
Clc1ccc(-c2c[nH]c3ccccc23)nn1	Diaph inh CS 63.0
O=c1[nH]c(Nc2ccccc2)cc2ccccc12	G6PDH CS 55.3
O=C(/C(=N/N=C/c1ccc(O)c(O)c1)c1ccccc1)c1ccccc1	Diaph inh CS 51.3
COc1ccc(CCN=C(NS(=O)(=O)c2ccc(Cl)cc2)c2ccccc2)cc1	Diaph inh CS 51.8
O=c1[nH]c(Nc2ccccc2)cc2cc(Br)ccc12	none (no result: Diaph inh CS, G6PDH CS, Tb hexokinase)
CC1=C(C#N)c2nc(N)c(C#N)c(C)c2/C1=C\c1ccc(-c2ccccc2C(=O)O)o1	Diaph inh CS 62.1
O=C(c1ccc(S(=O)(=O)c2ccccc2)cc1)N1CCc2ccccc2C1	Diaph inh CS 51.3
Cc1ccccc1NC(=O)CN1C(=O)S/C(=C\c2cccn2-c2cccc(C(=O)O)c2)C1=O	none
O=C(c1ccco1)N1CCN(C(=S)Nc2ccc(Br)cc2Cl)CC1	none (no result: Diaph inh CS, G6PDH CS, Tb hexokinase)
COc1ccc(OC)c(-n2c(=S)[nH]c3c(sc(=S)n3-c3ccccc3C)c2=O)c1	none
Nc1ccn(CCCNC2CCN(Cc3ccccc3)CC2)c(=O)n1	none (no result: Diaph inh CS, G6PDH CS, HKDC1 inhibitor, Tb hexokinase)
Cc1cccc(-n2c(=S)[nH]c3c(oc4ccccc43)c2=O)c1	Diaph inh CS 64.4
Nc1ccc2c(c1)N=[N+]([O-])c1cc(N)ccc1C2	none (no result: Diaph inh CS, G6PDH CS)
COc1cc(CNc2ccc3[nH]c(=O)[nH]c3c2)ccc1OCc1ccccc1C	none (no result: Diaph inh CS, G6PDH CS, Tb hexokinase)
CC1=Nc2nc(N3CCCCCC3)c(C#N)c3c4c(nc(c23)N1)N(c1ccc2ccccc2c1)C(=O)C4	none (no result: Diaph inh CS, G6PDH CS, Tb hexokinase)
COc1cccc(CNc2ccc3[nH]c(=O)[nH]c3c2)c1OCc1ccccc1	none (no result: Diaph inh CS, G6PDH CS, Tb hexokinase)
CC(=O)OCCNc1cc(Sc2nc3ccccc3[nH]2)c2nonc2c1[N+](=O)[O-]	PfG6PD inh 65.0
Cc1csc(=O)n1CCC(=O)OCC(=O)NCc1ccccc1	none (no result: Diaph inh CS, G6PDH CS, HKDC1 inhibitor, Tb hexokinase)
CC(=O)c1cccc(NC(=O)c2ccc(N(Cc3ccc(C)cc3)S(C)(=O)=O)cc2)c1	none
Cc1nn(CCC(=O)NNC(=S)Nc2ccc([N+](=O)[O-])cc2)c(C)c1[N+](=O)[O-]	Diaph inh CS 85.6
CCCC(=O)OCCNc1cc(SCCC(=O)OC)c2nonc2c1[N+](=O)[O-]	Diaph inh CS 75.1
O=C(Cn1nc(C(F)F)cc1C(F)F)NNC(=S)Nc1ccc([N+](=O)[O-])cc1	Diaph inh CS 52.0
c1ccc2c(c1)C1=NCCN1c1ccccc1-2	none (no result: Diaph inh CS, G6PDH CS, HKDC1 inhibitor, Tb hexokinase)
COCc1ccc(C(=O)Nc2cccc(S(=O)(=O)N(C)c3ccccc3)c2)cc1	none (no result: Diaph inh CS, G6PDH CS, Tb hexokinase)
O=C1NN(c2ccccc2)C(=O)/C1=C\c1ccc(-c2cc([N+](=O)[O-])ccc2O)o1	Diaph inh CS 79.8
CC(=O)OCCNc1cc(SCc2ccco2)c2nonc2c1[N+](=O)[O-]	Diaph inh CS 76.9
Cc1cn([C@H]2C[C@H](O)[C@@H](CNCc3cccc(OC4CCCC4)c3)O2)c(=O)[nH]c1=O	none (no result: Diaph inh CS, G6PDH CS, HKDC1 inhibitor, Tb hexokinase)
Cc1ccc(S(=O)(=O)N(C(=O)c2ccncc2)c2ccc(OC(=O)c3ccncc3)c3ccccc23)c(C)c1	HKDC1 inhibitor 38.2, PfG6PD inh 73.2
O=C(/C=C/c1ccco1)N1CCN(S(=O)(=O)/C=C/c2ccccc2)CC1	none
CCOc1cc(/C=C2\C(=O)NN(c3ccccc3)C2=O)cc([N+](=O)[O-])c1O	Diaph inh CS 53.3
C=C(C)C(=O)Oc1ccc(N=Nc2ccc(C)cc2)ccc1=O	none (no result: Diaph inh CS, G6PDH CS, Tb hexokinase)
CC(O)c1nc2ccc(C(=O)O)cc2[nH]1 (stereo not drawn)	none (no result: Diaph inh CS, G6PDH CS)
Clc1ccc(-c2nc3cc(CN4CCCCC4)ccc3o2)cc1	none (no result: Diaph inh CS, G6PDH CS, Tb hexokinase)
CC1CCCN(C(=S)SCC(=O)c2cc(Br)cc(Br)c2O)C1 (stereo not drawn)	Diaph inh CS 61.5
COc1cc2c(cc1OC)-c1cc3ccc4c(c3c[n+]1CC2)OCO4	G6PDH CS 52.2
Cc1ccc(C)c2[nH]c(=O)c(C(c3nnnn3Cc3ccco3)N3CCc4ccccc4C3)cc12 (stereo not drawn)	Diaph inh CS 56.7
Cc1cccc(NCC(=O)N/N=C\c2ccccn2)c1	none
O=C(c1cc2ccccc2o1)N1CCN(Cc2nc3ccccc3s2)CC1	none (no result: Diaph inh CS, G6PDH CS, HKDC1 inhibitor, Tb hexokinase)
O=c1[nH]c2ccccc2c2cn(-c3ccccc3)nc12	PfG6PD inh 64.1 (no result: Diaph inh CS, G6PDH CS, Tb hexokinase)
O=C1NN(c2ccc(Cl)cc2)C(=O)/C1=C\c1ccc(-c2cccc(C(=O)O)c2)o1	Diaph inh CS 52.9
Cc1ccc([N+](=O)[O-])cc1N/C=C1\CCc2ccccc2C1=O	Diaph inh CS 57.9
COc1ccc(Sc2ccc(/C=C3\C(=O)NN(c4ccccc4)C3=O)o2)cc1	none
O=c1cc2[nH]c3ccccc3c(=O)n2nc1-c1ccccc1	Diaph inh CS 66.2
O=C(Nc1cccc(C(=O)Nc2cccc(Br)c2)c1)c1ccccc1	none (no result: Diaph inh CS, G6PDH CS, Tb hexokinase)
CCN1/C(=C/c2ccc3cc(C)ccc3[n+]2C)Sc2ccc3sccc3c21	PfG6PD inh 64.7 (no result: Diaph inh CS)
CCCCCn1c(=O)[nH]c2cc(C(=O)NCCc3ccc(OC)c(OC)c3)ccc2c1=O	none
Oc1ccc(C(=S)N2CCN(Cc3ccccc3)CC2)cc1	none (no result: Diaph inh CS, G6PDH CS)
O=c1[nH]c2ccccc2c2ccccc12	none
CCOc1ccc2c(c1)/C(=C(\C(Cl)=C(Cl)Cl)[N+](=O)[O-])N2	Diaph inh CS 51.1
CCCCOc1ccc2c(c1)/C(=C(\C(Cl)=C(Cl)Cl)[N+](=O)[O-])N2	Diaph inh CS 50.3
